Assay results from different studies.
Compare with care: the assays were run in different laboratories.
SLC6A3: Sodium-dependent dopamine transporter (SLC6A3, Homo sapiens, UniProt Q01959)
CA12: Carbonic anhydrase 12 (CA12, Homo sapiens, UniProt O43570)
DRD3: D(3) dopamine receptor (DRD3, Homo sapiens, UniProt P35462)
USP51: Ubiquitin carboxyl-terminal hydrolase 51 (USP51, Homo sapiens, UniProt Q70EK9)
Lyn: Tyrosine-protein kinase Lyn (Lyn, Mus musculus, UniProt P25911)

Compound | target | assay | system | conditions | inhibition [%]
Clc1ccc(C(c2ccccc2)c2nnnn2CCCCN2CCC(CCc3ccccc3)CC2)cc1 (stereo not drawn) | SLC6A3 | transporter uptake, inhibitor | HEK293 | 1 µM | 74.6
Cc1ccc(-c2nn(-c3ccccc3)cc2C2c3sc(=O)[nH]c3SC3C(=O)N(c4ccccc4)C(=O)C32)cc1 (stereo not drawn) | CA12 | enzyme activity, inhibitor, absorbance |  | 0.1 µM | 33.2
CC(=O)Nc1ccc(N2CC(O)=C(c3nc4ccccc4[nH]3)C2=N)cc1 | DRD3 | enzyme activity, inhibitor |  | 10 µM | -23.2
O=C(CO)[C@@H](O)[C@H](O)[C@H](O)CO | USP51 | enzyme activity, inhibitor |  | 5 µM | 97
O=C1NC(=S)C(=Cc2cn(-c3ccccc3)nc2-c2ccc(Br)cc2)S1 | CA12 | enzyme activity, inhibitor, absorbance |  | 100 µM | 75
CS(=O)(=O)c1ccc(Nc2ccc3c(c2)OCO3)c([N+](=O)[O-])c1 | Solute carrier family 2, facilitated glucose transporter member 5 (SLC2A5, Homo sapiens, UniProt P22732) | transporter uptake, inhibitor | MCF7 | 25 µM | ~90
Fc1ccc(C(c2ccc(F)cc2)c2nnnn2CCCCN2CCC(Cc3ccc(Cl)c(Cl)c3)CC2)cc1 | SLC6A3 | transporter uptake, inhibitor | HEK293 | 1 µM | 68.9
NS(=O)(=O)c1ccc(CCNCc2ccc(-c3ccccc3F)o2)cc1 | DRD3 | enzyme activity, inhibitor |  | 10 µM | 44.2
Clc1ccc(C(c2ccc(Cl)cc2)c2nnnn2CCCCN2CCC(Cc3ccccc3)CC2)cc1 | SLC6A3 | transporter uptake, inhibitor | HEK293 | 1 µM | 78.5
CCN(CC)CCNC(=O)c1c(C)[nH]c(/C=C2\C(=O)Nc3ccc(F)cc32)c1C | Lyn | enzyme activity, inhibitor |  | 10 µM | 98
CCOC(=O)C1CSc2[nH]c(=O)sc2C1c1cn(-c2ccccc2)nc1-c1ccc(Cl)cc1 (stereo not drawn) | CA12 | enzyme activity, inhibitor, absorbance |  | 10 nM | 27.6
Clc1ccc(C(c2ccc(Cl)cc2)c2nnnn2CCCCN2CCC(c3ccccc3)CC2)cc1 | SLC6A3 | transporter uptake, inhibitor | HEK293 | 1 µM | 90.1
FC(F)(F)c1cccc(-c2ccc(CNCCCN3CCOCC3)o2)c1 | DRD3 | enzyme activity, inhibitor |  | 10 µM | 50.7
Nc1[nH]cnc2ncnc1-2 | USP51 | enzyme activity, inhibitor |  | 5 µM | 33
Clc1ccc(C(c2ccccc2)c2nnnn2CCCCN2CCN(CCc3ccccc3)CC2)cc1 (stereo not drawn) | SLC6A3 | transporter uptake, inhibitor | HEK293 | 1 µM | 62.1
CCOC(=O)C1CSc2[nH]c(=O)sc2C1c1cn(-c2ccccc2)nc1-c1ccc(Br)cc1 (stereo not drawn) | CA12 | enzyme activity, inhibitor, absorbance |  | 0.1 µM | 31.5
CCOc1ccc(CNCC(O)c2ccccc2)cc1Br (stereo not drawn) | DRD3 | enzyme activity, inhibitor |  | 10 µM | 11.4
CCOC(=O)C1CSc2[nH]c(=O)sc2C1c1cn(-c2ccccc2)nc1-c1ccc(C)cc1 (stereo not drawn) | CA12 | enzyme activity, inhibitor, absorbance |  | 0.1 µM | 28
O=c1oc2cc(OCC(O)CN3CCN(c4ccc(F)cc4)CC3)ccc2c2c1CCC2 (stereo not drawn) | DRD3 | enzyme activity, inhibitor |  | 10 µM | 0
CCOC(=O)C1CSc2[nH]c(=O)sc2C1c1cn(-c2ccccc2)nc1-c1ccccc1 (stereo not drawn) | CA12 | enzyme activity, inhibitor, absorbance |  | 10 µM | 72.5

Compound | target | assay | system | conditions | inhibition [%]
CCN(c1cc(C#CCN2CCOCC2)cc(C(=O)NCc2c(C)cc(C)[nH]c2=O)c1C)[C@H]1CC[C@H](N(C)CCOC)CC1 | Protein arginine N-methyltransferase 1 (PRMT1, Homo sapiens, UniProt Q99873) | enzyme activity, inhibitor |  | 1 µM | 10
Fc1ccc(C(c2ccc(F)cc2)c2nnnn2CCCCN2CCN(Cc3ccccc3)CC2)cc1 | SLC6A3 | transporter uptake, inhibitor | HEK293 | 1 µM | 95.7
Cc1ccc(C(C)C)c(OCC(O)CN2CCN(c3ccccc3F)CC2)c1 (stereo not drawn) | DRD3 | enzyme activity, inhibitor |  | 10 µM | 20.4
O=c1c(-c2ccc(O)cc2)coc2cc(O[C@@H]3O[C@H](CO)[C@@H](O)[C@H](O)[C@H]3O)ccc12 | USP51 | enzyme activity, inhibitor |  | 5 µM | 39
c1ccc(CCC2CCN(CCCCn3nnnc3C(c3ccccc3)c3ccccc3)CC2)cc1 | SLC6A3 | transporter uptake, inhibitor | HEK293 | 1 µM | 80.3
Cc1cccc(N2CCN(CC(O)COc3ccc4ccccc4c3)CC2)c1C (stereo not drawn) | DRD3 | enzyme activity, inhibitor |  | 10 µM | 52.9
C[Se]CC[C@H](N)C(=O)O | USP51 | enzyme activity, inhibitor |  | 5 µM | 34
O=C(c1ccc(Cl)cc1)N(Cc1ccccc1)C1CCCCC1 | Urotensin-2 receptor (UTS2R, Homo sapiens, UniProt Q9UKP6) | cell-free assay |  | 10 µM | 27.3
COc1ccc([C@@H]2CC(=O)c3c(O)cc(O[C@@H]4O[C@H](CO[C@@H]5O[C@@H](C)[C@H](O)[C@@H](O)[C@H]5O)[C@@H](O)[C@H](O)[C@H]4O)cc3O2)cc1O | USP51 | enzyme activity, inhibitor |  | 5 µM | 30
Clc1ccc(C(c2ccccc2)c2nnnn2CCCCN2CCN(CC=Cc3ccccc3)CC2)cc1 (stereo not drawn) | SLC6A3 | transporter uptake, inhibitor | HEK293 | 1 µM | 82.2
COc1cc(NC(C)=O)c(Cl)cc1C(=O)Nc1nccs1 | Peroxisome proliferator-activated receptor gamma (PPARG, Homo sapiens, UniProt P37231) | cell-free assay |  | 10 µM | 31.6
CNC(=O)c1cc(Oc2ccc(NC(=O)Nc3ccc(Cl)c(C(F)(F)F)c3)cc2)ccn1 | Lyn | enzyme activity, inhibitor |  | 0.3 µM | 37
CC(C)(COP(=O)(O)OP(=O)(O)OC[C@H]1O[C@@H](n2cnc3c(N)ncnc32)[C@H](O)[C@@H]1OP(=O)(O)O)[C@@H](O)C(=O)NCCC(=O)NCCS | Histone acetyltransferase KAT2A (KAT2A, Homo sapiens, UniProt Q92830) | enzyme activity, inhibitor, mobility shift |  | 10 µM | 29
N[C@@H](CSSC[C@H](N)C(=O)O)C(=O)O | USP51 | enzyme activity, inhibitor |  | 5 µM | 24
N#CC1CSc2[nH]c(=O)sc2C1c1cn(-c2ccccc2)nc1-c1ccc(Br)cc1 (stereo not drawn) | CA12 | enzyme activity, inhibitor, absorbance |  | 10 µM | 84.7
O=C(/C=C/C=C/c1ccc2c(c1)OCO2)N1CCCCC1 | USP51 | enzyme activity, inhibitor |  | 5 µM | 31
Cc1ccccc1N1CCN(CCCCN2C(=O)C3CCCN3C2=O)CC1 (stereo not drawn) | DRD3 | enzyme activity, inhibitor |  | 10 µM | 47.3
CCOC(=O)C1CSc2[nH]c(=O)sc2C1c1cn(-c2ccccc2)nc1-c1ccc(OC)cc1 (stereo not drawn) | CA12 | enzyme activity, inhibitor, absorbance |  | 0.1 µM | 37.6
CC(=O)c1ccc(O)c(C(=O)O)c1 | USP51 | enzyme activity, inhibitor |  | 5 µM | 29
